Key:
[1] = biological target: T1, Protein kinase C (PKC) (Homo sapiens) (UniProt O94806+P41743+P17252+P05129+Q05655+P05771+Q05513+Q02156+P24723+Q15139+Q04759); assay: Retained protein kinase C activity in the presence of 5 uM compound; format: functional
Procedure, shortened: (§1)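 Assay at pH 7.5, 25 mM Tris, 10 mM MgCl2, 0.1 mM CaCl2, 40 µg/mL histone, 10 µM ATP with [γ-32P]ATP, 20 µg/mL phosphatidylserine, 2.5 µM OAG. Compound added in ethanol before enzyme; 20 min at 30 °C; TCA-precipitated 32P-histone counted; 0.1% ethanol control; duplicates in three trials, fresh enzyme each.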

[2] = biological target: T1, Protein kinase C (PKC) (Homo sapiens); assay: Retained protein kinase C activity in the presence of 1.25 uM compound; format: functional; procedure, shortened: as §1
[3] = biological target: T1, Protein kinase C (PKC) (Homo sapiens); assay: Inhibition of Protein Kinase C purified from HL-60 cells; format: cell-free; procedure, shortened: as §1
[4] = biological target: T1, Protein kinase C (PKC) (Homo sapiens); assay: Retained protein kinase C activity in the presence of 10 uM compound; format: functional; procedure, shortened: as §1
[5] = biological target: T1, Protein kinase C (PKC) (Homo sapiens); assay: Retained protein kinase C activity in the presence of 20 uM compound; format: functional; procedure, shortened: as §1
[6] = biological target: T1, Protein kinase C (PKC) (Homo sapiens); assay: Retained protein kinase C activity in the presence 2.5 uM compound; format: functional; procedure, shortened: as §1
[7] = biological target: T1, Protein kinase C (PKC) (Homo sapiens); assay: Retained protein kinase C activity in the presence of 40 uM compound; format: functional; procedure, shortened: as §1

Structure (SMILES) | Activity [1] | Activity [2] | ID50 [3] | Activity [4] | Activity [5] | Activity [6] | Activity [7]
CCCCCCCCCCCCCCCCSCC(C[N+](C)(C)CCO)OC (stereo unspecified) | 73% | 97% | 27 µM | 60% | 54% | 90% | 42%
CCCCCCCCCCCCCCCCOCC(C[N+](C)(C)CCO)OC (stereo unspecified) | 87% | 107% | 17 µM | 64% | 42% | 95% | 29%
CCCCCCCCCCCCCCCCCC1OCC(C[N+](C)(C)CCCO)O1 (stereo unspecified) | 61% | 99% | 13 µM | 56% | 36% | 99% | 12%
CCCCCCCCCCCCCCCCOCC(COCC[N+](C)(C)C)OC (stereo unspecified) | 83% | 92% | 31 µM | 73% | 57% | 91% | 43%
CCCCCCCCCCCCCCCCOCC(COCCO)OC (stereo unspecified) | 72% | 98% | 28 µM | 66% | 53% | 86% | 43%

The next lines start with the values.

Activity [1] | Activity [2] | ID50 [3] | Activity [4] | Activity [5] | Activity [6] | Activity [7] | Structure (SMILES)
81% | 112% | 25 µM | 74% | 54% | 88% | 29% | CCCCCCCCCCCCCCCCSCC(C[N+](C)(C)C)OC (stereo unspecified)
67% | 78% | 26 µM | 60% | 59% | 64% | 37% | CCCCCCCCCCCCCCCCSCC(C[N+](C)(C)CCCO)OCC (stereo unspecified)
73% | 99% | 12 µM | 60% | 40% | 93% | 29% | CCCCCCCCCCCCCCCCCCOCC(COP(=O)([O-])OCC[N+](C)(C)C)OC (stereo unspecified)
83% | 99% | > 40 µM | 89% | 87% | 99% | 90% | COC(COc1cccc2ccccc12)C[N+](C)(C)CCO (stereo unspecified)
70% | 94% | 17 µM | 56% | 43% | 90% | 19% | CCCCCCCCCCCCCCCCC[C@@H]1OC[C@@H](C[N+](C)(C)CCCO)O1
87% | 88% | > 40 µM | 88% | 96% | 84% | 87% | CC1(C)OC[C@@H](C[N+](C)(C)CCO)O1
49% | 75% | 5 µM | 39% | 27% | 56% | 23% | CCCCCCCCCCCCCCCCCCSCC(C[N+](C)(C)CCCO)OC (stereo unspecified)
70% | 92% | 37 µM | 70% | 66% | 84% | 47% | CCCCCCCCCCCCCCCCSCC(C[N+](C)(C)CCO)OCC (stereo unspecified)

From ChEMBL document CHEMBL1124731, “Synthesis and biological activity of novel quaternary ammonium derivatives of alkylglycerols as potent inhibitors of protein kinase C” (J Med Chem, 1990)
